Laboratory results from ChEMBL document CHEMBL4270573, “Novel nicotinoyl pyrazoline derivates bearing N-methyl indole moiety as antitumor agents: Design, synthesis and evaluation” (Eur J Med Chem, 2018).

Columns and labels:
Assay type in all cases: functional
[1] = test system: HeLa; assay: Induction of apoptosis in human HeLa cells assessed as late apoptotic cells at 0.080 uM after 24 hrs by Annexin V-FITC/propidium iodide staining based flow cytometric analysis (reference value: 4.98%)
How it was run: (§1)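 HepG2 and HeLa cells were exposed to 0, 0.02, 0.040, 0.060, 0.080 and 0.10 µM for 6, 12 and 24 h. Cells were double-stained with Annexin V-FITC/PI and read by flow cytometry. Apoptotic rate was the percentage of FITC-positive cells, counting early plus late apoptotic.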

[2] = test system: HepG2; assay: Induction of apoptosis in human HepG2 cells assessed as early apoptotic cells at 0.040 uM after 24 hrs by Annexin V-FITC/propidium iodide staining based flow cytometric analysis (reference value: 2.31%); how it was run: as §1
[3] = test system: HepG2; assay: Cell cycle arrest in human HepG2 cells assessed as accumulation at G2/M phase at 0.020 to 0.10 uM after 6 to 24 hrs by propidium iodide staining based flow cytometric analysis relative to control
How it was run: (§2)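 HepG2 and HeLa cells were exposed to 0, 0.020, 0.040, 0.060, 0.080 or 0.10 µM for 6, 12 or 24 h. DNA content was stained with propidium iodide and analysed by flow cytometry to give the percentage of cells in G0/G1, S and G2/M phases; sub-G1 cells were also recorded.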

[4] = test system: HepG2; assay: Induction of apoptosis in human HepG2 cells assessed as necrotic cells at 0.10 uM after 24 hrs by Annexin V-FITC/propidium iodide staining based flow cytometric analysis (reference value: 0.270%); how it was run: as §1
[5] = test system: HeLa; assay: Cell cycle arrest in human HeLa cells assessed as accumulation at G2/M phase at 0.10 uM after 24 hrs by propidium iodide staining based flow cytometric analysis (reference value: 17.72%); how it was run: as §2
[6] = test system: HepG2; assay: Induction of apoptosis in human HepG2 cells assessed as late apoptotic cells at 0.080 uM after 24 hrs by Annexin V-FITC/propidium iodide staining based flow cytometric analysis (reference value: 2.93%); how it was run: as §1
[7] = test system: HeLa; assay: Antitumor activity against human HeLa cells xenografted in nude mouse assessed as tumor volume at 10 mg/kg, ip after 14 days (reference value: 2292.17 mm3)
[8] = test system: HeLa; assay: Cell cycle arrest in human HeLa cells assessed as accumulation at G2/M phase at 0.040 uM after 24 hrs by propidium iodide staining based flow cytometric analysis (reference value: 17.72%); how it was run: as §2
[9] = test system: HeLa; assay: Induction of apoptosis in human HeLa cells assessed as necrotic cells at 0.060 uM after 24 hrs by Annexin V-FITC/propidium iodide staining based flow cytometric analysis (reference value: 0.242%); how it was run: as §1

COc1cccc(C2=NN(C(=O)c3ccc(C)nc3)C(c3cn(C)c4ccc(OC)cc34)C2)c1 (centres undefined)
Activity [1]: 7.03%
Activity [2]: 7.34%
Activity [3]: >60%
Activity [4]: 2.46%
Activity [5]: 61.12%
Activity [6]: 6.01%
Activity [7]: 1213.02 mm3
Activity [8]: 27.81%
Activity [9]: 0.484%
